# Reference: ChEMBL document CHEMBL1122124, “Synthesis and immunoadjuvant activities of 2-acetamido-5-O-acetyl-6-O-acyl-2-deoxy-3-O-[(R)-2-propionyl-L-alanyl-D- isoglutamine]-D-glucofuranoses as potential prodrug forms of 6-O-Acyl Derivatives of N-acetylmuramyl dipeptide” (1982)
# What was measured:
# Format in all cases: functional
# [1] = species on record: Mus musculus; assay: Tested for antibody response of mice injected with Bovine serum Albumin(BSA) at 5 ug/dose in experiment 1
# [2] = species on record: Mus musculus; assay: Tested for antibody response of mice injected with Bovine serum Albumin(BSA) at 50 ug/dose in experiment 1
# In short: (§1)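 Female ICR/Ha mice, 5–6 weeks old, groups of six, given one subcutaneous injection between the shoulders of 0.25 mL PBS containing 100 μg BSA monomer plus analogue (dissolved or sonicated). Boosted at day 21 with 100 μg BSA alone, bled at day 31. Anti-BSA passive hemagglutination was run on sheep-RBC-adsorbed sera with twofold dilutions on BSA-coated sheep cells. Result is the group geometric mean reciprocal titer.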
# [3] = species on record: Mus musculus; assay: Tested for antibody response of mice injected with Bovine serum Albumin(BSA) at 5 ug/dose in experiment 6; in short: as §1
# [4] = species on record: Mus musculus; assay: Tested for antibody response of mice injected with Bovine serum Albumin(BSA) at 50 ug/dose in experiment 6
# [5] = species on record: Mus musculus; assay: Tested for antibody response in mice injected with various Hepatitis B Vaccine at 50 ug/dose in experiment 1
# In short: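 Female 5-week-old ICR mice, groups of 20, injected subcutaneously with 0.5 mL holding 1.25 μg aqueous hepatitis B vaccine (plasma-derived) mixed with 50 μg analogue in PBS (pH 7.5). Controls were aqueous vaccine alone and alum-adsorbed vaccine at 1.25 μg. Mice bled from vena cava at 6 weeks. Anti-HBs measured by radioimmunoassay; geometric mean titer reported as reciprocal serum dilution, plus responder count.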
# [6] = species on record: Mus musculus; assay: Tested for antibody response of mice injected with Bovine serum Albumin(BSA) at 5 ug/dose in experiment 5; in short: as §1
# [7] = species on record: Mus musculus; assay: Tested for antibody response of mice injected with Bovine serum Albumin(BSA) at 50 ug/dose in experiment 5
# [8] = species on record: Mus musculus; assay: Tested for antibody response of mice injected with Bovine serum Albumin(BSA) at 50 ug/dose in experiment 2; in short: as §1
# [9] = species on record: Mus musculus; assay: Tested for antibody response of mice injected with Bovine serum Albumin(BSA) at 50 ug/dose in experiment 3; in short: as §1
# [10] = species on record: Mus musculus; assay: Tested for antibody response of mice injected with Bovine serum Albumin(BSA) at 50 ug/dose in experiment 4
Compound,Geometric mean [1],Geometric mean [2],Geometric mean [3],Geometric mean [4],Geometric mean [5],Geometric mean [6],Geometric mean [7],Geometric mean [8],Geometric mean [9],Geometric mean [10]
CCCCCCCCCCCCCCCCCCCCCC(=O)OC(C)(C)C(=O)OCC1OC(O)C(NC(C)=O)C(O[C@H](C)C(=O)N[C@@H](C)C(=O)NC(CCC(=O)O)C(N)=O)C1O (stereo not given in full),431,768,823.12,716.57,,,,,,
CC(=O)NCC1OC(O)C(NC(C)=O)C(O[C@H](C)C(=O)N[C@@H](C)C(=O)NC(CCC(=O)O)C(N)=O)C1O (stereo not given in full),6.17,7.78,,,,,,,,
CC(=O)NC1C(O)OC(COC(C)=O)C(OC(C)=O)C1O[C@H](C)C(=O)N[C@@H](C)C(=O)NC(CCC(=O)O)C(N)=O (stereo not given in full),4.36,384,,,,,,,,
CCCCCCCCCCCCCCCCCC(=O)OCC(OC(C)=O)C1OC(O)C(NC(C)=O)C1OC(C)C(=O)N[C@@H](C)C(=O)NC(CCC(=O)O)C(N)=O (stereo not given in full),28.12,1408.52,,,69.6,107.76,215.51,,,
CC(=O)N[C@H]1C(O)O[C@H](CO)[C@@H](O)[C@@H]1O[C@H](C)C(=O)N[C@@H](C)C(=O)N[C@H](CCC(=O)O)C(N)=O (stereo not given in full) [MURAMYL DIPEPTIDE],28.12,592.21,,179.14,,<3,28.26,215.51,241.9,1536
CCCCCCCCCCCCCCCCCCCCCC(=O)OC(C)(C)C(=O)OCC(OC(C)=O)C1OC(O)C(NC(C)=O)C1OC(C)C(=O)N[C@@H](C)C(=O)NC(CCC(=O)O)C(N)=O (stereo not given in full),543.06,215.51,,,303.6,,,,,
CC(=O)NC1C(O)OC(C(COC(C)=O)OC(C)=O)C1OC(C)C(=O)N[C@@H](C)C(=O)NC(CCC(=O)O)C(N)=O (stereo not given in full),31.12,271.53,13.08,113.49,38.1,,,,,
CCCCCCCCCCCCCCCCCC(=O)OCC1OC(O)C(NC(C)=O)C(O[C@H](C)C(=O)N[C@@H](C)C(=O)NC(CCC(=O)O)C(N)=O)C1O (stereo not given in full),271.53,995.97,,,,,,,,
CCCCCCCCCCCCCCCCCC(=O)NCC1OC(O)C(NC(C)=O)C(O[C@H](C)C(=O)N[C@@H](C)C(=O)NC(CCC(=O)O)C(N)=O)C1O (stereo not given in full),<3,<3,,,,,,,,
COC1OC(C(O)CO)C(OC(C)C(=O)N[C@@H](C)C(=O)NC(CCC(=O)O)C(N)=O)C1NC(C)=O (stereo not given in full),10.7,10.7,,,,,,,,
